High-throughput results as filed in PubChem BioAssay.
T cruzi repl = blocks replication of Trypanosoma cruzi; T. cruzi beta-gal in NIH3T3, luminescence, 90 h; inhibition, % (test concentration not listed); actives 1.4% (n = 300,000); AID 1885;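 active = mean inhibition across valid replicates above about 55%, limit read from the data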;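 note: signal also drops with host cell toxicity which is not excluded here; higher percent means less beta-gal luminescence so fewer parasites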
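compound dosing = single 50 nL compound addition per well in DMSO | material = NIH/3T3 host cells with β-galactosidase reporter T. cruzi | input = 5,000 host fibroblasts per well | timing = ≥90 h infection period, 3 h prior cell attachment | read-out basis = percent inhibition of parasite-derived β-gal signal | detection = GalScreen β-gal luminescence, detergent lysis, 60 min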
CSC inhib = blocks cancer stem cells; cancer stem cell-like cells viability, luminescence; inhibition, % at 7.5 µM; actives 1.1% (n = 300,000); AID 2717; in the data active = inhibition above about 75%; tested in HMLE shEcad cells
Calb FLC = affects C. albicans growth with fluconazole; C. albicans CaCi-2 + fluconazole, Alamar Blue growth, 48 h; growth inhibition, % (test concentration not listed); actives 0.57% (n = 300,000); AID 1979;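 active = growth inhibition above about 58% in most replicates, limit read from the data, passing the limit was not always enough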;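 note: all wells also contain fluconazole at 8 µg/ml as a sub-toxic cotreatment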
SKKanGAS inh = inhibitors of SKKanGAS S. pyogenes growth in kanamycin (SK-promoter or general growth effect). inhibition, % at 7.5 µM. BacTiter-Glo, 6 h. actives 1.3% (n = 300,000);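 active = mean replicate score, as percent of positive control median, at least 50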;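 note: strain carries kanamycin resistance gene driven by streptokinase promoter and grows in 40 µg/ml kanamycin; loss of luminescence reflects streptokinase promoter inhibition or plain growth inhibition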
Mdm2-MdmX inh = human Mdm2/MdmX binding inhibition. inhibition, % at 8 µM. actives 3% (n = 330,000). SaOS-2 split-luciferase Mdm2/MdmX complementation, luminescence;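 active = inhibition of at least 50% at 8 µM in the primary screen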
Beta cell apopt = beta cell apoptosis inhibition; actives 0.8% (n = 300,000); protection from apoptosis, % (no concentration beside the values); INS-1E cytokine-induced death, ATP luminescence, 48 h; percent of positive-control rescue, neutral wells zero;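 active = Every replicate reaches about 75%, or at least half do and their mean reaches it too, limit read from the data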;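 note: higher means more ATP so stronger rescue from cytokine killing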
Mdm2 MdmX conf = confirmation of human Mdm2/MdmX interaction inhibitors; inhibition, % at 8 µM; Mdm2-MdmX binding, luminescent assay; AID 489028; shares compounds with Mdm2-MdmX inh; actives 55% (n = 10,000); in the data active = inhibition above about 40%
Full FLuc ctr = counter-screen for Mdm2/MdmX inhibitors: full-length luciferase | SaOS-2 full-length luciferase counterscreen, luminescence | shares compounds with Mdm2-MdmX inh | inhibition, % at 8 µM | actives 77% (n = 6,200);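 active = mean inhibition at 8 µM reaching about 37%, which flags the compound as non-specific, limit read from the data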;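 note: p53-null SaOS-2 cells with luciferase driven by a doxycycline-inducible promoter; compound on cells about two nights before reading with doxycycline added after day one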
Large screens that a line does not name were inactive (follow-up assays come after a bar, where shown); ! = a repeat was not active. A selection: hits, their analogues and other compounds. The true share with any hit is near 5.7%.

CS(=O)(=O)c1ccc(-c2sc3ccccc3c2C(=O)N2CCN(c3ccc(F)cc3)CC2)cc1	none (no result: T cruzi repl, Calb FLC, SKKanGAS inh)
CC/C(=C(\c1ccccc1)c1ccc(OCCN(C)C)cc1)c1ccccc1	CSC inhib 99, SKKanGAS inh 66!, Mdm2-MdmX inh 58 (no result: Calb FLC) | Mdm2 MdmX conf inactive
O=C(Nc1cc(Cl)ccc1Cl)c1cc(-c2ccco2)on1	Mdm2-MdmX inh 62 | Mdm2 MdmX conf inactive
Cn1cncc1C#Cc1c(C=O)[nH]c2ccccc12	Mdm2-MdmX inh 71.0 (no result: T cruzi repl, Calb FLC, SKKanGAS inh) | Mdm2 MdmX conf 41.5 | Full FLuc ctr 65.8
COc1ccc(S(=O)(=O)N(C)C[C@H]2Oc3ccc(NC(=O)Cc4cn(C)c5ccccc45)cc3C(=O)N([C@@H](C)CO)C[C@@H]2C)cc1	none (no result: T cruzi repl, Calb FLC, SKKanGAS inh)
C=CCn1cc(CN2CCC(C(=O)Nc3cccc(-c4cccc(F)c4)c3)CC2)c(C)n1	Mdm2-MdmX inh 51 | Mdm2 MdmX conf inactive
CC(C)CN(C(=O)COC(=O)C12CC3CC(CC(C3)C1)C2)c1c(N)n(Cc2ccccc2)c(=O)[nH]c1=O	Mdm2-MdmX inh 61, Beta cell apopt 99 (no result: Calb FLC) | Mdm2 MdmX conf 72 | Full FLuc ctr 47
O=C(Cn1ncc2c([nH]c3ccccc32)c1=O)Nc1ccc(CN2CCCCC2)cc1	none (no result: Beta cell apopt)
CCCn1c(=O)c(C(=O)NCc2ccccc2)c(O)c2ccccc21	none
O=C(NCCNc1ccc(Cl)cc1[N+](=O)[O-])c1ccccc1F	none (no result: Beta cell apopt)
Cc1ccc(CN2CC(C(=O)N(C)CC(=O)Nc3cccc(F)c3)CC2=O)cc1 (stereo not drawn)	none
CC(C)(C)OC(=O)NCCCCCNC(=O)c1nc[nH]c1C(=O)NCC(=O)OCc1ccccc1	Mdm2-MdmX inh 66 (no result: T cruzi repl, Calb FLC, SKKanGAS inh) | Mdm2 MdmX conf 46 | Full FLuc ctr 50
O=C(Nc1nc(-c2ccccn2)cs1)c1ccc(-c2ccccc2F)o1	Mdm2-MdmX inh 57.3 (no result: T cruzi repl, CSC inhib, Calb FLC, SKKanGAS inh) | Mdm2 MdmX conf 50.5 | Full FLuc ctr 62.8
FC(F)Oc1ccc(-c2c[n+]3c(n2-c2ccccc2)CCCCC3)cc1	none
O=S(=O)(c1ccccc1OC(F)(F)F)N1CCN(c2ccnc3cc(Cl)ccc23)CC1	Mdm2-MdmX inh 59 | Mdm2 MdmX conf inactive
CC(C)c1ccc(OCC(O)CNC(C)c2ccccc2)cc1 (stereo not drawn)	Mdm2-MdmX inh 52 | Mdm2 MdmX conf inactive
CSc1nc(Sc2ccccc2Cl)c2ccccc2n1	SKKanGAS inh 59, Mdm2-MdmX inh 53 (no result: CSC inhib) | Mdm2 MdmX conf 46 | Full FLuc ctr 55
COc1ccc(S(=O)(=O)N(Cc2ccccc2)Cc2nc3ccccc3c(=O)[nH]2)cc1	none (no result: Beta cell apopt)
CCN(CC)S(=O)(=O)c1ccc(Cl)c(NC(=S)NC(=O)C2CCCC2)c1	Mdm2-MdmX inh 50 (no result: T cruzi repl, Calb FLC, SKKanGAS inh) | Mdm2 MdmX conf inactive
C=CCOc1c(Cl)cc(CNc2ccc(C)c(Cl)c2)cc1OC	T cruzi repl 55, Mdm2-MdmX inh 76 | Mdm2 MdmX conf 77 | Full FLuc ctr 97
O=C(Nc1ccc(F)cc1)Nc1nnc(COc2ccccc2F)s1	Mdm2-MdmX inh 91 | Mdm2 MdmX conf 82 | Full FLuc ctr 44
COc1cc(-c2noc(C)c2C#CC2(O)CCCCC2)cc(OC)c1OC	Mdm2-MdmX inh 61 | Mdm2 MdmX conf 43 | Full FLuc ctr 84
COc1cccc2sc(N3CCN(c4nc5ccccc5s4)CC3)nc12	Mdm2-MdmX inh 61.8 | Mdm2 MdmX conf 61.2 | Full FLuc ctr 80.7
C/C(=N\NC(=O)c1c(Cl)cnn1C)c1cccnc1	none (no result: CSC inhib, Beta cell apopt)
Cn1nc(C(=O)NNC(=O)CCc2ccccc2Cl)c2ccccc2c1=O	none
Cc1ccc(Cn2c(O)c(N=NC(=S)Nc3ccccc3F)c3ccccc32)cc1	T cruzi repl 66, SKKanGAS inh 61, Mdm2-MdmX inh 57 | Mdm2 MdmX conf 60 | Full FLuc ctr 48
Cc1ccc(S(=O)(=O)c2nc(S(C)(=O)=O)sc2N2CCC(O)CC2)cc1	T cruzi repl inconclusive
Cc1ccc(-n2ncc3c2CC(C)(C)CC3NC(=O)c2ccncc2)cc1 (stereo not drawn)	none
Cc1ccc(C)c(NC(=O)CN(C)C(=O)c2cc(-c3cccs3)nn2-c2ccccc2)c1	none
O=S1(=O)CCOC[C@H](CC2CCCCC2)N1Cc1ccccc1Br	none
Cn1c(N)c(S(=O)(=O)N2CCCC2)c(=O)n(C)c1=O	none
Cc1nn(C(C)C)c(C)c1CN1CCC(C(=O)Nc2cccc(-c3cccc(F)c3)c2)CC1	T cruzi repl 55, Mdm2-MdmX inh 78 | Mdm2 MdmX conf 52 | Full FLuc ctr 62
O=C1c2ccccc2S(=O)(=O)N1Cc1nc2ccccc2s1	Mdm2-MdmX inh 90.1 | Mdm2 MdmX conf 87.3 | Full FLuc ctr inactive
c1coc(CNc2nc(N3CCCCC3)nc3ccccc23)c1	Mdm2-MdmX inh 52 | Mdm2 MdmX conf inactive
CCN1C(=O)c2cccc3c(NC(=O)c4ccc5c(c4)OCCO5)ccc1c23	Mdm2-MdmX inh 51 | Mdm2 MdmX conf inactive
CCOC(=O)NC(=O)CSc1nc(C)cc(C(F)(F)F)c1C#N	Mdm2-MdmX inh 59 | Mdm2 MdmX conf inactive
CCOC(=O)c1c(NC(=O)CSc2nnnn2-c2ccccc2)sc2c1CC(C)(C)NC2(C)C	T cruzi repl 73, Mdm2-MdmX inh 55 | Mdm2 MdmX conf inactive
CCOC(=O)C1=C(C)NC(SC)=C(C#N)C1CC(C)C (stereo not drawn)	Mdm2-MdmX inh 55 (no result: T cruzi repl) | Mdm2 MdmX conf 62 | Full FLuc ctr 66
Cc1nn(-c2ccccc2)c2c1C(c1ccc(O)c(O)c1)N1C(=N2)C(Nc2ccccc2)=Nc2ccccc21 (stereo not drawn)	CSC inhib 90.4, SKKanGAS inh 87.5, Mdm2-MdmX inh 83.2 | Mdm2 MdmX conf 45.2 | Full FLuc ctr 40.3
O=C(CN1C(=O)CS/C1=C\c1nc(-c2ccc(Cl)cc2)cs1)Nc1cccnc1Cl	Mdm2-MdmX inh 78.6 | Mdm2 MdmX conf inactive
CN1CCN(C2Cc3cc(Cl)ccc3Sc3cc(F)ccc32)CC1 (stereo not drawn)	CSC inhib 101, Mdm2-MdmX inh 54 (no result: Beta cell apopt) | Mdm2 MdmX conf inactive
COc1ccccc1NC(NC(=O)c1cccnc1)C(Cl)(Cl)Cl (stereo not drawn)	none
Cc1ccccc1CS(=O)(=O)c1cnc2ccccc2n1	Mdm2-MdmX inh 55 | Mdm2 MdmX conf inactive
CCCCN(C(=O)c1ccc(S(=O)(=O)N(CC)CC)cc1)c1c(N)n(CCC)c(=O)[nH]c1=O	none
Cc1c(-c2cccc(Cl)c2)nc2ccccc2c1C(=O)OC/C(O)=C(\C#N)c1nc2ccccc2[nH]1	CSC inhib 97.7, SKKanGAS inh 57.6, Mdm2-MdmX inh 70.0, Beta cell apopt 97.2 | Mdm2 MdmX conf inactive
COc1ccc(-c2cc(=O)[nH]c3ccccc23)cc1	Mdm2-MdmX inh 58 (no result: T cruzi repl, CSC inhib, Calb FLC, SKKanGAS inh) | Mdm2 MdmX conf inactive
CCOc1ccccc1NC(=O)CSc1nnc(CCC(=O)Nc2ccccc2F)n1C	none
